In brackets after ≈: the same amount, converted by molar mass.
Assays:
HepG2 = test: Antiproliferative activity against human HepG2 cells after 48 hrs by MTT assay; type: functional, cell-based; conditions: HepG2, 48 h
Summary of the method: (§1)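 Log-phase cells grown in RPMI 1640 with 10% FBS were seeded at 2 × 10⁴ cells/mL and left 24 h at 37 °C, 5% CO₂. […] After 48 h MTT was added and the formazan dissolved in 10% SDS–5% isobutyl alcohol–0.01 M HCl overnight at 37 °C. OD was read at 570 nm, three replicate wells per concentration.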

A549 = test: Antiproliferative activity against human A549 cells after 48 hrs by MTT assay; type: functional, cell-based; conditions: A549, 48 h; summary of the method: as §1
B16-F10 [1] = test: Antiproliferative activity against mouse B16F10 cells after 48 hrs by MTT assay; type: functional, cell-based; conditions: B16-F10, 48 h; summary of the method: as §1
[2] = Inhibition of bovine brain tubulin polymerization after 20 mins by turbidimetry; design: species or system Bos taurus
Summary of the method: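 Varying concentrations were preincubated with 10 µM tubulin in glutamate buffer at 30 °C, then cooled to 0 °C. GTP was added and the mixtures moved to 0 °C cuvettes in a recording spectrophotometer. Assembly was followed by turbidity on warming to 30 °C.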

B16-F10 [3] = test: Cell cycle arrest in mouse B16F10 cells assessed as accumulation at G2/M phase at 1 ug/ml after 24 hrs by flow cytometry (Rbv = 12.27%); type: functional
B16-F10 [4] = test: Cell cycle arrest in mouse B16F10 cells assessed as accumulation at G2/M phase at 5 ug/ml after 24 hrs by flow cytometry (Rbv = 12.27%); type: functional
B16-F10 [5] = test: Cell cycle arrest in mouse B16F10 cells assessed as accumulation at Go/G1 phase at 1 ug/ml after 24 hrs by flow cytometry (Rbv = 66.15%); type: functional
B16-F10 [6] = test: Cell cycle arrest in mouse B16F10 cells assessed as accumulation at Go/G1 phase at 5 ug/ml after 24 hrs by flow cytometry (Rbv = 66.15%); type: functional
B16-F10 [7] = test: Cell cycle arrest in mouse B16F10 cells assessed as accumulation at S phase at 1 ug/ml after 24 hrs by flow cytometry (Rbv = 14.96%); type: functional
B16-F10 [8] = test: Cell cycle arrest in mouse B16F10 cells assessed as accumulation at S phase at 5 ug/ml after 24 hrs by flow cytometry (Rbv = 14.96%); type: functional

CCCCOc1ccc(C(=O)/C=C/c2c(/C=C/c3ccc(OC)cc3)cc(OC)cc2OC)cc1
IC50 (HepG2): 12.9 µg/mL (≈ 27.3 µM) | IC50 (A549): 8.7 µg/mL (≈ 18.4 µM) | IC50 (B16-F10 [1]): 5.3 µg/mL (≈ 11.2 µM) | IC50 [2]: 94 µg/mL (≈ 199 µM)

CCCC(C)Oc1ccc(C(=O)/C=C/c2c(/C=C/c3ccc(OC)cc3)cc(OC)cc2OC)cc1 (configuration not stated)
IC50 (HepG2): 11.1 µg/mL (≈ 22.8 µM) | IC50 (A549): 9.4 µg/mL (≈ 19.3 µM) | IC50 (B16-F10 [1]): 6.7 µg/mL (≈ 13.8 µM) | IC50 [2]: 55 µg/mL (≈ 113 µM)

CCCCCCOc1ccc(C(=O)/C=C/c2c(/C=C/c3ccc(OC)cc3)cc(OC)cc2OC)cc1
IC50 (HepG2): 16.2 µg/mL (≈ 32.4 µM) | IC50 (A549): 8.4 µg/mL (≈ 16.8 µM) | IC50 (B16-F10 [1]): 10.4 µg/mL (≈ 20.8 µM) | IC50 [2]: 131 µg/mL (≈ 262 µM)

CCCCCCCCCCCCOc1ccc(C(=O)/C=C/c2c(/C=C/c3ccc(OC)cc3)cc(OC)cc2OC)cc1
IC50 (HepG2): 11.6 µg/mL (≈ 19.8 µM) | IC50 (A549): 7.9 µg/mL (≈ 13.5 µM) | IC50 (B16-F10 [1]): 12.7 µg/mL (≈ 21.7 µM) | IC50 [2]: 58 µg/mL (≈ 99.2 µM)

COc1ccc(/C=C/c2cc(OC)cc(OC)c2/C=C/C(=O)c2ccc(F)cc2)cc1
IC50 (HepG2): 12.2 µg/mL (≈ 29.2 µM) | IC50 (A549): 6.6 µg/mL (≈ 15.8 µM) | IC50 (B16-F10 [1]): 5.3 µg/mL (≈ 12.7 µM) | IC50 [2]: 64 µg/mL (≈ 153 µM)

COc1ccc(/C=C/c2cc(OC)cc(OC)c2/C=C/C(=O)c2ccc(Cl)cc2)cc1
IC50 (HepG2): 13.6 µg/mL (≈ 31.3 µM) | IC50 (A549): 6.4 µg/mL (≈ 14.7 µM) | IC50 (B16-F10 [1]): 4.9 µg/mL (≈ 11.3 µM) | IC50 [2]: 80 µg/mL (≈ 184 µM)

COc1ccc(/C=C/c2cc(OC)cc(OC)c2/C=C/C(=O)c2ccc(Br)cc2)cc1
IC50 (HepG2): 12.9 µg/mL (≈ 26.9 µM) | IC50 (A549): 8.3 µg/mL (≈ 17.3 µM) | IC50 (B16-F10 [1]): 6.5 µg/mL (≈ 13.6 µM) | IC50 [2]: 72 µg/mL (≈ 150 µM)

COc1ccc(/C=C/c2cc(OC)cc(OC)c2/C=C/C(=O)c2cccc(Cl)c2)cc1
IC50 (HepG2): 9.5 µg/mL (≈ 21.8 µM) | IC50 (A549): 5.6 µg/mL (≈ 12.9 µM) | IC50 (B16-F10 [1]): 3.3 µg/mL (≈ 7.59 µM) | IC50 [2]: 41 µg/mL (≈ 94.3 µM)

COc1ccc(/C=C/c2cc(OC)cc(OC)c2/C=C/C(=O)c2cccc(Br)c2)cc1
IC50 (HepG2): 13 µg/mL (≈ 27.1 µM) | IC50 (A549): 8.1 µg/mL (≈ 16.9 µM) | IC50 (B16-F10 [1]): 5.1 µg/mL (≈ 10.6 µM) | IC50 [2]: 76 µg/mL (≈ 159 µM)

COc1ccc(/C=C/c2cc(OC)cc(OC)c2/C=C/C(=O)c2ccc(Cl)c(Cl)c2)cc1
IC50 (HepG2): 10.8 µg/mL (≈ 23 µM) | IC50 (A549): 5.9 µg/mL (≈ 12.6 µM) | IC50 (B16-F10 [1]): 7.5 µg/mL (≈ 16 µM) | IC50 [2]: 47 µg/mL (≈ 100 µM)

COc1ccc(/C=C/c2cc(OC)cc(OC)c2/C=C/C(=O)c2ccc(C(F)(F)F)cc2)cc1
IC50 (HepG2): 18.7 µg/mL (≈ 39.9 µM) | IC50 (A549): 7.8 µg/mL (≈ 16.6 µM) | IC50 (B16-F10 [1]): 4.3 µg/mL (≈ 9.18 µM) | IC50 [2]: 150 µg/mL (≈ 320 µM)

COc1ccc(/C=C/c2cc(OC)cc(OC)c2/C=C/C(=O)c2ccc(C)cc2)cc1
IC50 (HepG2): 4.8 µg/mL (≈ 11.6 µM) | IC50 (A549): 3.6 µg/mL (≈ 8.69 µM) | IC50 (B16-F10 [1]): 5.3 µg/mL (≈ 12.8 µM) | IC50 [2]: 29 µg/mL (≈ 70 µM)

COc1ccc(/C=C/c2cc(OC)cc(OC)c2/C=C/C(=O)c2ccccc2C)cc1
IC50 (HepG2): 5.3 µg/mL (≈ 12.8 µM) | IC50 (A549): 5.9 µg/mL (≈ 14.2 µM) | IC50 (B16-F10 [1]): 6.1 µg/mL (≈ 14.7 µM) | IC50 [2]: 42 µg/mL (≈ 101 µM)

COc1ccc(/C=C/c2cc(OC)cc(OC)c2/C=C/C(=O)c2ccc(C)cc2C)cc1
IC50 (HepG2): 0.9 µg/mL (≈ 2.1 µM) | IC50 (A549): 0.3 µg/mL (≈ 0.7 µM) | IC50 (B16-F10 [1]): 4 µg/mL (≈ 9.33 µM) | IC50 [2]: 4.1 µg/mL (≈ 9.57 µM)

COc1ccc(/C=C/c2cc(OC)cc(OC)c2/C=C/C(=O)c2ccc(C)c(C)c2)cc1
IC50 (HepG2): 0.2 µg/mL (≈ 0.467 µM) | IC50 (A549): 0.1 µg/mL (≈ 0.233 µM) | IC50 (B16-F10 [1]): 1.4 µg/mL (≈ 3.27 µM) | IC50 [2]: 2.6 µg/mL (≈ 6.07 µM) | Activity (B16-F10 [3]): 31.5% | Activity (B16-F10 [4]): 72.1% | Activity (B16-F10 [5]): 39.65% | Activity (B16-F10 [6]): 10.05% | Activity (B16-F10 [7]): 13.99% | Activity (B16-F10 [8]): 7.04%

COc1ccc(/C=C/c2cc(OC)cc(OC)c2/C=C/C(=O)c2ccc(N)cc2)cc1
IC50 (HepG2): 7.5 µg/mL (≈ 18.1 µM) | IC50 (A549): 3.8 µg/mL (≈ 9.15 µM) | IC50 (B16-F10 [1]): 2.8 µg/mL (≈ 6.74 µM) | IC50 [2]: 36 µg/mL (≈ 86.6 µM)

CCN(CC)c1ccc(C(=O)/C=C/c2c(/C=C/c3ccc(OC)cc3)cc(OC)cc2OC)cc1
IC50 (HepG2): 6.3 µg/mL (≈ 13.4 µM) | IC50 (A549): 5.4 µg/mL (≈ 11.5 µM) | IC50 (B16-F10 [1]): 8.1 µg/mL (≈ 17.2 µM) | IC50 [2]: 33 µg/mL (≈ 70 µM)

COc1ccc(/C=C/c2cc(OC)cc(OC)c2/C=C/C(=O)c2ccc(-c3ccccc3)cc2)cc1
IC50 (HepG2): 10.5 µg/mL (≈ 22 µM) | IC50 (A549): 4.6 µg/mL (≈ 9.65 µM) | IC50 (B16-F10 [1]): 10.6 µg/mL (≈ 22.2 µM) | IC50 [2]: 44 µg/mL (≈ 92.3 µM)

COc1ccc(/C=C/c2cc(OC)cc(OC)c2/C=C/C(=O)c2ccc(N3CCOCC3)cc2)cc1
IC50 (HepG2): 7.3 µg/mL (≈ 15 µM) | IC50 (A549): 3.8 µg/mL (≈ 7.83 µM) | IC50 (B16-F10 [1]): 3.3 µg/mL (≈ 6.8 µM) | IC50 [2]: 38 µg/mL (≈ 78.3 µM)

COc1ccc(/C=C/c2cc(OC)cc(OC)c2/C=C/C(=O)c2ccccc2)cc1
IC50 (HepG2): 6.8 µg/mL (≈ 17 µM) | IC50 (A549): 3.9 µg/mL (≈ 9.74 µM) | IC50 (B16-F10 [1]): 3.7 µg/mL (≈ 9.24 µM) | IC50 [2]: 34 µg/mL (≈ 84.9 µM)

COc1ccc(/C=C/c2cc(OC)cc(OC)c2/C=C/C(=O)c2cccc(OC)c2)cc1
IC50 (HepG2): 11.6 µg/mL (≈ 26.9 µM) | IC50 (A549): 6.1 µg/mL (≈ 14.2 µM) | IC50 (B16-F10 [1]): 4.3 µg/mL (≈ 9.99 µM) | IC50 [2]: 59 µg/mL (≈ 137 µM)

COc1ccc(/C=C/c2cc(OC)cc(OC)c2/C=C/C(=O)c2ccc(OC)cc2)cc1
IC50 (HepG2): 4.9 µg/mL (≈ 11.4 µM) | IC50 (A549): 4.5 µg/mL (≈ 10.5 µM) | IC50 (B16-F10 [1]): 5.8 µg/mL (≈ 13.5 µM) | IC50 [2]: 43 µg/mL (≈ 99.9 µM)

CCOc1ccc(C(=O)/C=C/c2c(/C=C/c3ccc(OC)cc3)cc(OC)cc2OC)cc1
IC50 (HepG2): 8 µg/mL (≈ 18 µM) | IC50 (A549): 7.5 µg/mL (≈ 16.9 µM) | IC50 (B16-F10 [1]): 6.4 µg/mL (≈ 14.4 µM) | IC50 [2]: 26 µg/mL (≈ 58.5 µM)

COc1cc2c(c(OC)c1OC)-c1ccc(OC)c(=O)cc1[C@@H](NC(C)=O)CC2 [COLCHICINE]
IC50 (HepG2): 0.23 µg/mL (≈ 0.576 µM) | IC50 (A549): 0.12 µg/mL (≈ 0.3 µM) | IC50 (B16-F10 [1]): 0.5 µg/mL (≈ 1.25 µM) | Activity (B16-F10 [3]): 90.46% | Activity (B16-F10 [5]): 2.65% | Activity (B16-F10 [7]): 2.29%

COc1ccc(/C=C\c2cc(OC)c(OC)c(OC)c2)cc1O [COMBRETASTATIN A4]
IC50 (HepG2): 0.19 µg/mL (≈ 0.601 µM) | IC50 (A549): 0.09 µg/mL (≈ 0.284 µM) | IC50 (B16-F10 [1]): 0.4 µg/mL (≈ 1.26 µM) | IC50 [2]: 0.7 µg/mL (≈ 2.21 µM)

Oc1ccc(/C=C/c2cc(O)cc(O)c2)cc1 [RESVERATROL]
IC50 (HepG2): 38.9 µg/mL (≈ 170 µM) | IC50 (A549): 30.4 µg/mL (≈ 133 µM) | IC50 (B16-F10 [1]): 37.3 µg/mL (≈ 163 µM) | IC50 [2]: 158 µg/mL (≈ 692 µM)

— ChEMBL document CHEMBL1770121 (Bioorg Med Chem, 2011)
